Compound activity: PubChem, The Scripps Research Institute Molecular Screening Center
Sampled rows, rich in hits. Any-hit rate of the full collection: about 0.74%.
Tn7 DDE FP: disrupts Tn7 cyclic peptide binding to fibrin D-Dimer-E complex. P02675. FP displacement of FITC-Tn7 peptide from fibrin DD(E); 0% = median of compound wells per plate. inhibition, % at 8.3 µM. 370,000 compounds, 0.13% hits;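 active = inhibition above the mean of compounds falling within the control limits plus 3 SD of them, cut at about 14% in these data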;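 also: 0% = plate median of compound wells and 100% = 10 µM Aha-Tn7 peptide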
Target sequence (P02675 whole entry, looked up): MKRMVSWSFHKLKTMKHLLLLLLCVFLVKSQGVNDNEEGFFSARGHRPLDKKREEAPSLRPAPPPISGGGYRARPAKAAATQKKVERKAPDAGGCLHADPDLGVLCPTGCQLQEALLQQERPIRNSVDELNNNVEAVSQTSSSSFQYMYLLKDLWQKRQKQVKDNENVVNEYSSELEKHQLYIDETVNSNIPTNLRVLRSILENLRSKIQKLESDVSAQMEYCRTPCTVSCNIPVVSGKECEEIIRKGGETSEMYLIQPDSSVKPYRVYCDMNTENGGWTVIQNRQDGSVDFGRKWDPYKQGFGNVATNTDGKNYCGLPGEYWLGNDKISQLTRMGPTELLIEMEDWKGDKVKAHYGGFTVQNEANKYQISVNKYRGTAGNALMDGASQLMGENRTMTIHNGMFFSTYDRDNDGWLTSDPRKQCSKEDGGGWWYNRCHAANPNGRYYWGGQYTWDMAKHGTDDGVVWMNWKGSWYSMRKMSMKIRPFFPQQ
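Test system: human clot-derived fibrin DD(E) complex / Quantity: 2 µM final DD(E) protein / Incubation: 10 min plus 3 h, room temperature / Measured by: fluorescence polarization / Benchmarks: high control of 10 µM Aha-Tn7 peptide / Replicates: singlicate testing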
ASAP1 GAP inh: ASAP1 ArfGAP inhibition; Q9ULH1; ASAP1-stimulated ARF1 GTP hydrolysis, GDP FP detection; inhibition, % at 16.5 µM; 360,000 compounds, 0.19% hits; in the data active = inhibition above about 25%;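 also: 0% = vehicle with enzyme and substrate and 100% = no enzyme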
ARFGAP1 inh: inhibits rat ARF GTPase activating protein 1 | Q62848 | Arfgap1-stimulated ARF1 GTP hydrolysis, GDP FP detection | inhibition, % at 16.5 µM | 360,000 compounds, 0.26% hits;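 active = inhibition above a per-plate limit, mean inhibition of low control wells plus 3 SD, cut at about 25% in these data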;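 also: 0% = DMSO wells with enzyme and 100% = wells lacking Arfgap1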
Target sequence (Q62848 1-136 limits assumed): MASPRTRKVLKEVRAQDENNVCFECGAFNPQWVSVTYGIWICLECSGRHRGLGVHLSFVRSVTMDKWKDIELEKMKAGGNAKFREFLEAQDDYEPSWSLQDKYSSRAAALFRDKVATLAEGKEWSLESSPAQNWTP
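Replicates: Single well per compound | Assay system: Truncated rat Arfgap1 GAP domain | Control set: No-Arfgap1 wells (100%) versus DMSO full-reaction wells (0%) | Times: Enzyme reaction 120 min at 25 °C after 20 min preincubation | Reagent: Human ARF1(Δ1-17)-GTP substrate | Measured by: Tracer-displacement fluorescence polarization with EDTA stop, 620/688 nm | Measure: Percent inhibition of Arfgap1-stimulated GTP hydrolysis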
Tn6 DDE FP: DD(E)-Tn6 binding inhibition, primary FP screen; P02675; Fibrin DD(E) TRITC-Tn6 fluorescence polarization displacement; inhibition, % at 8.3 µM; 370,000 compounds, 0.21% hits;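 active = inhibition above a per-campaign cutoff: mean of compounds within control limits plus 3 SD, cut at about 15% in these data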;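 also: 0% = median of all compound wells on the plate and 100% = blocking peptide control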
Tn6 DDE ctr: DD(E)-Tn6 binding inhibition, counter-screen | shares compounds with Tn6 DDE FP | Fibrin DD(E), TRITC-Tn6 fluorescence polarization displacement; 0% = median of compound wells, not DMSO | inhibition, % at 8.3 µM | 680 compounds, 2% hits | AID 720621;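 active = inhibition above the mean of test compounds lying between the control limits plus 3 SD of those, cut at about 14% in these data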;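 also: 0% = median of compound wells and 100% = wells with Aha-Tn7 blocking peptide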
Tn6 DDE conf: DD(E)-Tn6 binding inhibition, FP confirmation; shares compounds with Tn6 DDE FP; 680 compounds, 10% hits; FP displacement of TRITC-Tn6 peptide from DD(E); 0% = per-plate median of test wells; inhibition, % at 8.3 µM;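 active = inhibition above the mean of compounds lying within the control limits plus 3 SD, cut at about 16% in these data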;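 also: 100% = high control wells holding a competing inhibitor peptide at 10 µM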
Numbers without * were called inactive; · = no result shown; + = active, no number.

SMILES	Tn7 DDE FP	ASAP1 GAP inh	ARFGAP1 inh	Tn6 DDE FP	Tn6 DDE ctr	Tn6 DDE conf
Cc1cc(C)c(S(=O)(=O)NCCn2c(C)cc3ccccc32)c(C)c1	-8	-3	6	56*	-4	23*
O=C(Nc1c(-c2ccc(C(F)(F)F)cc2)nc2ncccn12)C1CC1	-1	·	·	6	·	·
C#CCCN([C@@H](CC(C)C)C(=O)OC)S(=O)(=O)c1ccccc1Br	5	·	·	-11	·	·
O=C1c2cccc3c(O)ccc(c23)C(=O)N1Cc1ccccc1	-1	13	9	24*	19*	19*
Nc1ccccc1C(=O)NN=Cc1cccc([N+](=O)[O-])c1	-1	5	-6	1	·	·
CCc1cc(C(=O)NNC(=O)CCN2CCN(c3ccccc3)CC2)sc1C	3	0	-1	2	·	·
CCCC(=O)Nc1ccc2oc(-c3cncc(Br)c3)nc2c1	-1	-6	6	4	·	·
Nc1nnc(CCC2CCCCC2)s1	-1	-12	-7	17*	4	2
Cc1c(C(=O)NCc2ccc3c(c2)cc(C)n3C)cccc1[N+](=O)[O-]	2	-3	-6	24*	-4	-7
CCN(CC)C(=O)Cn1nc(Cc2ccncc2)c2ccccc2c1=O	3	·	·	-1	·	·
CC(C)C(Cl)=NOC(=O)Nc1ccc(S(N)(=O)=O)cc1	-11	3	-2	16*	7	8
Cc1ccc(C)c(N2CCN(S(=O)(=O)c3ccc(-c4ccc(=O)[nH]n4)o3)CC2)c1	4	-6	9	1	·	·
O=C(CCS(=O)(=O)c1ccc(Cl)cc1)N1CCN(c2ccc(F)cc2)CC1	0	5	-8	18*	6	-4
CCOC(=O)[C@@]12CCC3=C1N(CCC3)C(=O)[C@H](CC(=O)N1CCSCC1)C2	2	·	·	7	·	·
Cc1cc2cc(CNS(=O)(=O)c3ccc4ccccc4c3)ccc2n1C	-2	7	7	50*	6	20*
O=C(Nc1ccc2c(c1)OCO2)c1c[nH]c(=O)n(-c2ccc(F)cc2)c1=O	1	3	7	15*	5	4
COC(CNC(=O)[C@H](Cc1ccccc1)NC(C)(C)C(=O)NC1CCCCC1)OC	-1	·	·	-6	·	·
C=CC[C@@H](CC(=O)N(CCO)Cc1ccccc1)C(=O)N[C@@H](COC(=O)[C@@H](CC=C)Cc1ccc(F)cc1)Cc1ccccc1	-11	-3	7	0	·	·
COc1ccc([C@@H]2C[C@@H](c3ccccc3)Oc3cc(C)cc(C)c32)cc1	2	7	9	3	·	·
CCOc1cc(/C=C2\SC(=S)N(N3CCOCC3)C2=O)ccc1O	-6	-9	-3	-5	·	·
COc1ccc(CC(=O)OCC(=O)N2CCCC(C)C2)cc1 (stereo unspecified)	-2	5	3	15*	-4	-8
C[C@H]1[C@@H](OC(=O)N2CCN(c3ccccc3)CC2)CC[C@@]23CCCN2C(=O)CCC[C@@H]13	1	·	·	2	·	·
COc1ccc(OC)c(Nc2nc(NCCO)c3ccccc3n2)c1	4	10	-10	-5	·	·
O=C(OC12CCCN(C1)/C(=C/c1ccncc1)C2)c1cccc(F)c1 (stereo unspecified)	3	·	·	3	·	·
COc1ccc(-n2c(=S)[nH]c3cc(C(=O)Nc4ccc(OC)c(OC)c4)ccc3c2=O)cc1	-2	1	-9	17*	-3	-12
SMILES	Tn7 DDE FP	ASAP1 GAP inh	ARFGAP1 inh	Tn6 DDE FP	Tn6 DDE ctr	Tn6 DDE conf
Cc1ccc(NC(=O)CS(=O)CC(=O)Nc2ccccc2-c2ccc(C)o2)cc1 (stereo unspecified)	8	0	12	22*	-1	-3
CC1(C)CCN2CCC(C)(C)c3c(O)ccc1c32	8	8	7	30*	2	4
Cc1ccc(C)c(N(C)S(=O)(=O)c2ccc3[nH]cc(C(=O)NCCN4CCOCC4)c(=O)c3c2)c1	-2	-1	-5	0	·	·
COc1ccc(/C=C/C(Cc2cccc(C(C)=O)c2)c2ccc(C)cc2)cc1 (stereo unspecified)	-2	·	·	1	·	·
O=C(CSc1nnc(CNC(=O)c2ccco2)o1)NC1CCCC1	7	2	4	16*	0	-3
N#Cc1ccc(NC(=O)CSc2n[nH]c(=O)n2C2CC2)cc1	3	-8	-12	16*	3	4
CC(OC(=O)c1cccc([N+](=O)[O-])c1)C(=O)N1CCc2ccccc21 (stereo unspecified)	-12	3	0	16*	3	1
CCN(Cc1ccccc1)C(=O)C1C2C=CC3(CN(Cc4ccccc4)C(=O)C13)O2 (stereo unspecified)	1	·	·	4	·	·
CCCS(=O)(=O)n1nc(-c2ccc(OC)cc2)cc1N	-2	-8	9	3	·	·
Cc1cc2ccccc2n1CCNC(=O)c1ccc(S(=O)(=O)N2CCCCC2)cc1	0	5	9	62*	-4	31*
Cc1ccc(C(=O)n2cnc3ccccc32)cc1C	0	1	0	16*	4	3
Cc1cc(C(F)(F)F)n2nc(-c3cnn(C)c3C(F)(F)F)c(Cl)c2n1	0	0	-12	16*	9	5
CCOC(=O)C1(C)C=C(Nc2ccc(O)cc2)C(=O)N1c1ccc(O)cc1 (stereo unspecified)	3	-3	-6	24*	-1	-15
Cc1cc(-c2nnn(CCCOC(C)(C)C)c2C)ccc1-c1cn(CCCOC(C)(C)C)nn1	-4	-9	-4	17*	5	6
Cc1cc(CN(C)C(=O)CC2C(=O)NCCN2Cc2ccc(-c3ccccc3)cc2)on1 (stereo unspecified)	2	-6	3	16*	-2	-14
O=C(CSc1nc2ncccc2[nH]1)NC1CCCCC1	3	6	-2	-4	·	·
CCn1ccc(=N)cc1	5	-1	-2	20*	3	-8
CCOC(=O)N1Cc2cc3ccccc3nc2C1	-5	4	-11	2	·	·
CCOC(=O)C1=C(C)Nc2ccccc2N/C1=N\S(=O)(=O)c1ccc(Cl)cc1	-11	0	3	-3	·	·
CCCCCn1c(=O)[nH]c2cc(C(=O)NCCCN3CCC(C)CC3)ccc2c1=O	11	-11	8	18*	-2	-8
COc1ccc(C(=O)O[C@@H]2CCC[C@@]3(C(=O)N(Cc4ccccc4)c4ccccc43)[C@H]2NC(=O)CCc2ccccc2)cc1OC	-2	·	·	-12	·	·
O=C(NC(=S)Nc1ccccc1)c1cc(-c2ccccc2)nc2ccccc12	5	17	13	21*	7	-3
Cc1ccc(C(=O)N2[C@@H]3CN(C)C(=O)[C@@]2(Cc2ccccc2)[C@H]2C(=O)N(C)C(=O)[C@@H]32)cc1	8	-3	-8	16*	-3	-3
CCCCNC(=O)C[C@H]1C[C@@]2(C(=O)OC)C(=C[C@H](C3CCCC3)O[C@@H]2C)N(Cc2ccco2)C1=O	-5	·	·	-3	·	·
CC1CCC(NC(=O)COC(=O)C2CC3CCCC(C2)C3=O)CC1 (stereo unspecified)	3	-10	-2	6	·	·
CC[C@@]12C(=O)N(c3cccc(Br)c3)C(=O)N1[C@H](c1ccc(Cl)cc1)[C@@H]1C(=O)N(C3CCCCC3)C(=O)[C@@H]12	-6	-5	6	4	·	·
